According to ChEMBL document CHEMBL3864154, “Discovery and preliminary structure-activity relationship of 1H-indazoles with promising indoleamine-2,3-dioxygenase 1 (IDO1) inhibition properties” (Bioorg Med Chem, 2016):

How the values were obtained:
[1] = molecular target: T1, Indoleamine 2,3-dioxygenase 1 (Homo sapiens, UniProt P14902); test: Inhibition of recombinant human N-terminus IDO1 expressed in Escherichia coli assessed as N-formylkynurenine formation at 10 uM using L-tryptophan as substrate measured after 180 mins by UV absorbance based assay
Method in brief: (§1)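 Human N-terminal IDO1 expressed in E. coli, Ni affinity-purified; 40 nmol/L enzyme with 900 μmol/L tryptophan plus coupled reaction components in IDO1 assay buffer, 0.5% DMSO final, room temperature, 180 min. N-formylkynurenine read by UV absorbance at 321 nm. Blank lacks enzyme; positive control lacks inhibitor.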
Target sequence in this assay (P14902 whole entry, looked up): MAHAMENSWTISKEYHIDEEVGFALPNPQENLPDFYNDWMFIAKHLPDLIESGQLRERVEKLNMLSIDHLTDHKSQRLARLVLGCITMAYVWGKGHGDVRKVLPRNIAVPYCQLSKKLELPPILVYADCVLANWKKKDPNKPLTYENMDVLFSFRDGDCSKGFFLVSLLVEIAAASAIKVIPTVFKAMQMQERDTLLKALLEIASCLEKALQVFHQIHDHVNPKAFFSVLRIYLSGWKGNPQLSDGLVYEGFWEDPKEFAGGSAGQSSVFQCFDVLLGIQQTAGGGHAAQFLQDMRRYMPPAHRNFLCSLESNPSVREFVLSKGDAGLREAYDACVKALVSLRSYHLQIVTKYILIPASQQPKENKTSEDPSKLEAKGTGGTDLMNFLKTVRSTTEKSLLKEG

[2] = molecular target: T1, Indoleamine 2,3-dioxygenase 1; test: Inhibition of recombinant human N-terminus IDO1 expressed in Escherichia coli assessed as N-formylkynurenine formation at 100 uM using L-tryptophan as substrate measured after 180 mins by UV absorbance based assay; method in brief: as §1
Target sequence in this assay (P14902 whole entry, looked up): as above

[3] = molecular target: T1, Indoleamine 2,3-dioxygenase 1; test: Inhibition of recombinant human N-terminus IDO1 expressed in Escherichia coli assessed as N-formylkynurenine formation at 1 uM using L-tryptophan as substrate measured after 180 mins by UV absorbance based assay
Target sequence in this assay (P14902 whole entry, looked up): as above

[4] = molecular target: T1, Indoleamine 2,3-dioxygenase 1; test: Inhibition of recombinant human N-terminus IDO1 expressed in Escherichia coli assessed as residual activity at -5 log[compound]/M using L-tryptophan as substrate measured after 180 mins by UV absorbance based assay relative to control
Method in brief: (§2)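 E. coli-expressed, Ni affinity-purified human N-terminal IDO1 at 40 nmol/L with 900 μmol/L tryptophan, coupled reaction components, 0.5% DMSO final, room temperature, 180 min; N-formylkynurenine read at 321 nm. Duplicates per concentration; % activity relative to no-inhibitor control, fitted by sigmoidal dose-response nonlinear regression; IC50 at half-maximal activity.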
Target sequence in this assay (P14902 whole entry, looked up): as above

[5] = molecular target: T1, Indoleamine 2,3-dioxygenase 1; test: Inhibition of recombinant human N-terminus IDO1 expressed in Escherichia coli assessed as N-formylkynurenine formation using L-tryptophan as substrate measured after 180 mins by UV absorbance based assay; method in brief: as §2
Target sequence in this assay (P14902 whole entry): as the sequence (P14902 whole entry, looked up) above

[6] = molecular target: T1, Indoleamine 2,3-dioxygenase 1; test: Inhibition of recombinant human N-terminus IDO1 expressed in Escherichia coli assessed as residual activity at -8.3 log[compound]/M using L-tryptophan as substrate measured after 180 mins by UV absorbance based assay relative to control; method in brief: as §2
Target sequence in this assay (P14902 whole entry, looked up): as above

[7] = molecular target: T1, Indoleamine 2,3-dioxygenase 1; test: Inhibition of recombinant human N-terminus IDO1 expressed in Escherichia coli assessed as residual activity at -6.4 log[compound]/M using L-tryptophan as substrate measured after 180 mins by UV absorbance based assay relative to control; method in brief: as §2
Target sequence in this assay (P14902 whole entry, looked up): as above

[8] = molecular target: T1, Indoleamine 2,3-dioxygenase 1; test: Inhibition of recombinant human N-terminus IDO1 expressed in Escherichia coli assessed as residual activity at -6.9 log[compound]/M using L-tryptophan as substrate measured after 180 mins by UV absorbance based assay relative to control; method in brief: as §2
[9] = molecular target: T1, Indoleamine 2,3-dioxygenase 1; test: Inhibition of recombinant human N-terminus IDO1 expressed in Escherichia coli assessed as residual activity at -5.9 log[compound]/M using L-tryptophan as substrate measured after 180 mins by UV absorbance based assay relative to control; method in brief: as §2
[10] = molecular target: T1, Indoleamine 2,3-dioxygenase 1; test: Inhibition of recombinant human N-terminus IDO1 expressed in Escherichia coli assessed as residual activity at -8.8 log[compound]/M using L-tryptophan as substrate measured after 180 mins by UV absorbance based assay relative to control; method in brief: as §2
[11] = molecular target: T1, Indoleamine 2,3-dioxygenase 1; test: Inhibition of recombinant human N-terminus IDO1 expressed in Escherichia coli assessed as residual activity at -5.4 log[compound]/M using L-tryptophan as substrate measured after 180 mins by UV absorbance based assay relative to control; method in brief: as §2
[12] = molecular target: T1, Indoleamine 2,3-dioxygenase 1; test: Inhibition of recombinant human N-terminus IDO1 expressed in Escherichia coli assessed as residual activity at -4.5 log[compound]/M using L-tryptophan as substrate measured after 180 mins by UV absorbance based assay relative to control; method in brief: as §2
[13] = molecular target: T1, Indoleamine 2,3-dioxygenase 1; test: Inhibition of recombinant human N-terminus IDO1 expressed in Escherichia coli assessed as residual activity at -7.3 log[compound]/M using L-tryptophan as substrate measured after 180 mins by UV absorbance based assay relative to control; method in brief: as §2
[14] = molecular target: T1, Indoleamine 2,3-dioxygenase 1; test: Inhibition of recombinant human N-terminus IDO1 expressed in Escherichia coli assessed as residual activity at -7.8 log[compound]/M using L-tryptophan as substrate measured after 180 mins by UV absorbance based assay relative to control; method in brief: as §2

O=C(O)c1cccc(CNc2cc(Br)cc3[nH]ncc23)c1
inhibition [1]: 21% | inhibition [2]: 74%

O=C(CNc1cc(Br)cc2[nH]ncc12)NC1CCOCC1
inhibition [3]: 4% | inhibition [1]: 8% | inhibition [2]: 34%

O=C(O)c1cc(CNc2cc(Br)cc3[nH]ncc23)ccc1O
inhibition [1]: 38% | inhibition [2]: 88%

O=C(O)c1ccc(COc2cc(Br)cc3[nH]ncc23)cc1
inhibition [1]: 18% | inhibition [2]: 69%

O=C(O)c1ccc(C(O)CNc2cc(Br)cc3[nH]ncc23)cc1 (centres undefined)
inhibition [1]: 31% | inhibition [2]: 73%

O=C(O)c1ccc(CNc2ncnc3[nH]ncc23)cc1
inhibition [3]: 3% | inhibition [1]: 3% | inhibition [2]: 9%

Brc1cc(NCc2ccccc2)c2cn[nH]c2c1
inhibition [1]: 37% | inhibition [2]: 100%

Cc1ccc(CNc2cc(Br)cc3[nH]ncc23)cc1
inhibition [1]: 20% | inhibition [2]: 84%

Oc1ccc(CNc2cc(Br)cc3[nH]ncc23)cc1
Activity [4]: 26% | IC50 [5]: 5.3 µM | Activity [6]: 91% | Activity [7]: 82% | Activity [8]: 87% | Activity [9]: 71% | Activity [10]: 92% | Activity [11]: 51% | inhibition [1]: 70% | Activity [12]: 9% | inhibition [2]: 100% | Activity [13]: 88% | Activity [14]: 91%

O=C(O)Cc1ccc(CNc2cc(Br)cc3[nH]ncc23)cc1
inhibition [1]: 27% | inhibition [2]: 79%

Cc1nc(NCc2cccc(C(=O)O)c2)c2cn[nH]c2n1
inhibition [3]: 3% | inhibition [1]: 5% | inhibition [2]: 32%

O=C(O)c1ccc(CNc2cccc3[nH]ncc23)cc1
inhibition [1]: 1% | inhibition [2]: 24%

Cc1nc(NCc2ccc(C(=O)O)cc2)c2cn[nH]c2n1
inhibition [3]: 3% | inhibition [1]: 5% | inhibition [2]: 37%

O=C(O)c1cccc(CNc2ncnc3[nH]ncc23)c1
inhibition [3]: 2% | inhibition [1]: 2% | inhibition [2]: 7%

O=C(O)c1cccc(COc2cc(Br)cc3[nH]ncc23)c1
inhibition [1]: 7% | inhibition [2]: 40%

Clc1ccc(CNc2cc(Br)cc3[nH]ncc23)cc1
inhibition [1]: 42% | inhibition [2]: 100%

O=C(O)c1ccc(C(CO)Nc2cc(Br)cc3[nH]ncc23)cc1 (centres undefined)
inhibition [1]: 19% | inhibition [2]: 68%

Oc1ccccc1CNc1cc(Br)cc2[nH]ncc12
inhibition [1]: 41% | inhibition [2]: 100%

NS(=O)(=O)NCCNc1nonc1/C(=N/O)Nc1ccc(F)c(Br)c1
inhibition [1]: 100%

O=C(O)c1ccc(CNc2cc(Br)cc3[nH]ncc23)cc1
inhibition [3]: 19% | inhibition [1]: 49 to 58% | inhibition [2]: 91 to 94%

O=C(CNc1cc(Br)cc2[nH]ncc12)Nc1ccc(C(=O)O)cc1
inhibition [3]: 3% | inhibition [1]: 12% | inhibition [2]: 37%
